Published values collected from several papers.
Target: Mitogen-activated protein kinase kinase kinase kinase 5 (MAP4K5, Homo sapiens, UniProt Q9Y4K4)

COc1ccc2c(O[C@@H]3C[C@H]4C(=O)N[C@]5(C(=O)O)CC5/C=C\CCCCC[C@H](NC(=O)OC5CCCC5)C(=O)N4C3)cc(-c3csc(NC(=O)C(C)C)n3)nc2c1C (some centres unmarked) — remaining binding (cell-free assay; competition with immobilised ligand; 1 µM): 100%
CNC(=O)[C@@H]1CC[C@@H](n2c(-c3ccc4cnccc4c3)nc3ccc(C(=O)NCc4cccc(C(N)=O)c4)cc32)C1 — remaining binding (binding; competition with immobilised ligand; 1 µM): 100%
O=C(NCCCN1CCOCC1)c1ccc(Nc2ncc(Cl)c(-c3ccc(Cl)s3)n2)cc1 — remaining binding (binding; competition with immobilised ligand; 1 µM): 63%
COc1cnc(Nc2cccc(S(N)(=O)=O)c2)nc1N1CCN(c2ccccc2)CC1 — remaining binding (binding; competition with immobilised ligand; 1 µM): 100%
CN(c1nccc(-c2cnn3ncccc23)n1)C1CC1 — remaining binding (binding; 1 µM): 3.2%
CC(=O)c1c(NS(C)(=O)=O)c2cc(-c3ccc(Cl)cc3)c(-c3ccc(Cl)cc3Cl)nc2n(C)c1=O — remaining binding (cell-free assay; competition with immobilised ligand; 1 µM): 100%
c1cncc(-c2cccc(Nc3nccc(NC4CCCCC4)n3)c2)c1 — remaining binding (binding; competition with immobilised ligand; 10 µM): 91%
CC(=O)Nc1c(C(C)=O)c(=O)n(C)c2nc(-c3ccc(Cl)cc3Cl)c(-c3ccc(Cl)cc3)cc12 — remaining binding (cell-free assay; competition with immobilised ligand; 1 µM): 100%
O=C(Nc1c[nH]nc1C(=O)NC1CCNCC1)c1cc(F)cc(F)c1 — remaining binding (binding; competition with immobilised ligand; 1 µM): 100%
FC(F)(F)Oc1cccc(-c2cnc3ccc(-c4ccncc4)nn23)c1 — remaining binding (cell-free assay; competition with immobilised ligand; 5 µM): 77%
c1cnn2ncc(-c3ccnc(N4CCC45COC5)n3)c2c1 — remaining binding (binding; 1 µM): 94%
Cc1c(NC(=O)c2cc(C(N)=O)nc3cc(F)ccc23)c(C(F)(F)F)nn1Cc1ccc(C#N)cc1 — remaining binding (cell-free assay; competition with immobilised ligand; 1 µM): 74%
N[C@H]1CCN(c2nccc(-c3cnn4ncccc34)n2)C1 — remaining binding (binding; 1 µM): 100%
O=C(NCc1ncc(C(F)(F)F)cc1Cl)c1ccc2c(c1)C1(CCS(=O)(=O)CC1)[C@@H](C1CC1)N2S(=O)(=O)c1ccc(F)cc1 — remaining binding (cell-free assay; competition with immobilised ligand; 1 µM): 100%
CN(C)c1nccc(-c2cnn3ncccc23)n1 — remaining binding (binding; 1 µM): 88%
COc1ncc2cc3ccccc3nc2c1C#N — remaining binding (cell-free assay; competition with immobilised ligand; 5 µM): 95%
C[C@H]1CCN(c2nccc(-c3cnn4ncccc34)n2)C1 — remaining binding (binding; 1 µM): 90%
CCS(=O)(=O)c1cc2cc(C[C@](O)(CC(C)(C)c3ccc(F)cc3C(N)=O)C(F)(F)F)[nH]c2cn1 — remaining binding (cell-free assay; competition with immobilised ligand; 1 µM): 100%
O=C(c1ccc(Nc2ncc(Cl)c(-c3ccc(Cl)s3)n2)cc1)N1CCC(N2CCCC2)CC1 — remaining binding (binding; competition with immobilised ligand; 1 µM): 45%
CN(C)c1ncc(F)c(-c2cnn3ncccc23)n1 — remaining binding (binding; 1 µM): 100%
